{"source": "PubChem BioAssay AID720702", "about": "(The Scripps Research Institute Molecular Screening Center, 2013)", "note": "Screen size: about 370,000 compounds; about 1,200 (0.32%) were called active. The sample holds actives, similar compounds and a random draw of the others, so the mix is not that of the screen.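 The calls were made as follows: active = inhibition above the mean of all tested compounds plus 3 SD, set per campaign (cut at about 25% in these data); inactive = the rest.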"}
{"target": "Tyrosyl-DNA phosphodiesterase 2 (Homo sapiens) (UniProt O95551)", "sequence (O95551 whole entry, looked up)": "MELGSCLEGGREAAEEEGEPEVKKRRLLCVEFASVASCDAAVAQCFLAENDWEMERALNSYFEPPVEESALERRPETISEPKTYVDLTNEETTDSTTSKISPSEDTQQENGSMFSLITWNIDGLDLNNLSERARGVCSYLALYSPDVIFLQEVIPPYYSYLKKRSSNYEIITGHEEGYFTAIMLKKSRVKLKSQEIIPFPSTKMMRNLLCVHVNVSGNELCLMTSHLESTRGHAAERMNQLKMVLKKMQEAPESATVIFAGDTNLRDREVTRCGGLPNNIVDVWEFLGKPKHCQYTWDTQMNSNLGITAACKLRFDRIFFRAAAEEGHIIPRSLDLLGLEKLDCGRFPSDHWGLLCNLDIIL", "test": "blockers of TDP2 phosphodiesterase activity – biochemical, epi absorbance, recombinant enzyme, primary screen (AID 720702);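 also: 0% = DMSO with enzyme and 100% = buffer with substrate but no TDP2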", "details": "recombinant TDP2, T5PNP hydrolysis, p-nitrophenol absorbance 415 nm; at 12.8 µM; stronger effect = higher value", "how_it_was_run": "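Evaluation: % inhibition relative to enzyme-containing and enzyme-free wells. Material: recombinant human TDP2. Benchmarks: enzyme-free and DMSO wells. Timing: enzyme reaction with compound for 2 h at 37 °C. Compound dosing: 12.8 µM only. Measured by: p-Nitrophenol epi absorbance. Reagent: T5PNP substrate at 5 mM, a TopII-DNA adduct mimic. Replication: single well per compound.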"}
{"smiles": "Nc1c(NCCc2ccccc2)c2ccccc2oc1=O", "inhibition": "-16.4% (inactive)"}
{"smiles": "O=C(NCCC1=CCCCC1)C1CCN(S(=O)(=O)c2ccc(Cl)s2)CC1", "inhibition": "6.48% (inactive)"}
{"smiles": "O=C(Cn1cnc2ccccc2c1=O)NNC(=O)c1ccccc1F", "inhibition": "4.65% (inactive)"}
{"smiles": "CCc1ccccc1NC(=S)Nc1cc(OC)c(NC(=O)C(C)C)cc1OC", "inhibition": "39.9% (active)"}
{"smiles": "O=C(Cc1ccc(NC(=O)C2CCCN(C(=O)CCc3ccccc3)C2)cc1)Nc1ccc(C(=O)N2CCOCC2)cc1", "note": "(configuration not stated)", "inhibition": "-19.6% (inactive)"}
{"smiles": "CC1CCN(c2ccc(C(=O)O)cc2NS(=O)(=O)c2ccc(Br)s2)CC1", "inhibition": "4.53% (inactive)"}
{"smiles": "O=c1oc2ccccc2c(CNc2ccccc2)c1[N+](=O)[O-]", "inhibition": "40.8% (active)"}
{"smiles": "COc1ccc2c(c1)c(=Cc1ccc(N(C)C)cc1)c1cc(-c3ccccc3)[n+](C)n12", "inhibition": "28.4% (active)"}
{"smiles": "CCN(CC)CCCC(C)n1c2nc(=O)[nH]c(=O)c-2nc2cc(Cl)ccc21", "note": "(configuration not stated)", "inhibition": "24.6% (active)"}
{"smiles": "CCCCCCCCCCCCN1[C@@H](CC(C)=O)c2cc(F)cc(F)c2S1(=O)=O", "inhibition": "2.78% (inactive)"}
{"smiles": "CCn1c(=O)n2n(c1=O)[C@@]1(C=C3CCCC[C@H]32)N=C(NC(=O)c2ccccc2)N(Cc2ccccc2)[C@H]1Cc1ccccc1", "inhibition": "4.32% (inactive)"}
{"smiles": "CC1CCCCC1NC(=O)c1cc(=O)[nH]c2ccccc12", "note": "(configuration not stated)", "inhibition": "6.87% (inactive)"}
{"smiles": "O=C(O)CCN(Cc1ccccc1)S(=O)(=O)c1c(Cl)cccc1Cl", "inhibition": "15.2% (inactive)"}
{"smiles": "COc1ccc(C(=O)OCc2cc(=O)n3ccsc3n2)cc1F", "inhibition": "-6.94% (inactive)"}
{"smiles": "O=C(COC(=O)CCc1c[nH]c2ccccc12)Nc1cccc(Cl)c1", "inhibition": "9.41% (inactive)"}
{"smiles": "COc1ccc(-c2csc(Nc3ccc(O)cc3)n2)cc1", "inhibition": "26.4% (active)"}
{"smiles": "CCc1ccc(-c2nn(-c3ccccc3)cc2CSC(=N)N)cc1", "inhibition": "-12% (inactive)"}
{"smiles": "COc1cccc(CNC(=O)C2CCCN(c3nc4ccccc4o3)C2)c1OC", "note": "(configuration not stated)", "inhibition": "-1.52% (inactive)"}
{"smiles": "CCCCN(C)C(=O)c1ccc2c(c1)N(CC)C(=O)c1ccccc1S2(=O)=O", "inhibition": "7.54% (inactive)"}
{"smiles": "COC(=O)[C@@]12CCCCC3=C1N(CCC3)C(=O)[C@H]2CC(=O)NCc1cccc2ccccc12", "inhibition": "15.1% (inactive)"}
{"smiles": "CCOC(=O)C1=C(C)OC(N)=C(C#N)C1c1cncc(-c2ccc(F)cc2)c1", "note": "(configuration not stated)", "inhibition": "2.25% (inactive)"}
{"smiles": "O=C(NN1C(=O)C2C3C=CC(O3)C2C1=O)c1ccccc1", "note": "(configuration not stated)", "inhibition": "-12.4% (inactive)"}
{"smiles": "COc1ccc(C2Nc3ccccc3C(=O)N2Cc2cccs2)cc1COc1c(C)cccc1C", "note": "(configuration not stated)", "inhibition": "-6.88% (inactive)"}
{"smiles": "O=C(C1CCCN1S(=O)(=O)c1ccccc1)N1CCc2ccccc2C1", "note": "(configuration not stated)", "inhibition": "-6.17% (inactive)"}
{"smiles": "Nn1cnnc1N/N=C/c1cc([N+](=O)[O-])c(Cl)cc1Cl", "inhibition": "39.5% (active)"}
{"smiles": "COc1ccc2c(c1)C(=O)Nc1cc(Cl)ccc1N2", "inhibition": "-17% (inactive)"}
{"smiles": "COc1ccc(/C=C2/C(=O)N(c3ccccc3)N=C2C)c(OC)c1", "inhibition": "3.07% (inactive)"}
{"smiles": "O=C(N[C@H](C(=O)N1CCC[C@H]1C(=O)NCCc1ccccc1Cl)c1ccccc1)c1ccccc1", "inhibition": "3.26% (inactive)"}
{"smiles": "COc1ccccc1/C=N/N1CCN(Cc2ccccc2Cl)CC1", "inhibition": "-9.24% (inactive)"}
{"smiles": "COC(CNC(=O)[C@H](Cc1ccccc1)NC1(C(=O)NC2CCCCC2)CCCCC1)OC", "inhibition": "-1.87% (inactive)"}
{"smiles": "C/C(=N/O)c1ccc(N2C(=O)C3C4C=CC(C3C2=O)C2C3C(=O)N(c5ccc(/C(C)=N/O)cc5)C(=O)C3C42)cc1", "note": "(configuration not stated)", "inhibition": "-7.03% (inactive)"}
{"smiles": "COC1=C(N2CCOCC2)C(=O)c2ccccc2C1=O", "inhibition": "36.8% (active)"}
{"smiles": "CCCCC1=CC2=CC(=O)C(C)(OC(=O)CC)C(=O)C2=CN1CCCOC(C)C", "note": "(configuration not stated)", "inhibition": "13.3% (inactive)"}
{"smiles": "O=C1CC[C@@]23CCCN2C(=O)CCC[C@H]3[C@H]1Cc1ccccc1", "inhibition": "-5.11% (inactive)"}
{"smiles": "Cc1cc(C)c(OCCN2CC(C)OC(C)C2)c(Br)c1", "note": "(configuration not stated)", "inhibition": "30.7% (active)"}
{"smiles": "O=[N+]([O-])c1ccc(NS(=O)(=O)c2ccccc2)c(Cl)c1", "inhibition": "-17.4% (inactive)"}
{"smiles": "COC(=O)C1CN(Cc2cn(Cc3ccc(F)cc3)nn2)CCS(=O)(=O)N1Cc1ccc(Cl)cc1", "note": "(configuration not stated)", "inhibition": "-3.71% (inactive)"}
{"smiles": "COC(=O)CC1CCc2cc(C)cc(C(CC(C)C)NC(=O)[C@H](CC(C)C)NC(=O)OCc3ccccc3)c2O1", "note": "(some centres not stated)", "inhibition": "-0.76% (inactive)"}
{"smiles": "Cc1ccc(-n2c(COc3ccccc3)nnc2SCC(=O)Nc2ccc3c(c2)OCCO3)cc1", "inhibition": "-5.97% (inactive)"}
{"smiles": "COc1ccc2c(c1)C(C)=CC(C)(C)N2C(=O)Nc1ccccc1", "inhibition": "41.9% (active)"}
{"smiles": "Cc1ccccc1Cn1c2ccccc2c2cnn(CC(=O)NCc3ccco3)c(=O)c21", "inhibition": "24.5% (active)"}
{"smiles": "COc1ccccc1C1CC(=O)n2c(nc(-c3ccccc3)c2-c2ccccc2)S1", "note": "(configuration not stated)", "inhibition": "-1.89% (inactive)"}
{"smiles": "O=C(CSc1nc2sc3c(c2c(=O)n1-c1ccccc1)CCCC3)NN=Cc1ccc(OCc2ccccc2)cc1", "inhibition": "8.18% (inactive)"}
{"smiles": "O=C(NC1CC1)c1ccc(-c2ccccc2)cc1", "inhibition": "-8.19% (inactive)"}
{"smiles": "O=C1C2C3C=CC(C4CC34)C2C(=O)N1/N=C/c1ccc(-c2ccccc2[N+](=O)[O-])o1", "note": "(configuration not stated)", "inhibition": "11.7% (inactive)"}
{"smiles": "Clc1ccc(C2=CSC3=Nc4cccc5cccc(c45)N23)cc1", "inhibition": "65.8% (active)"}
{"smiles": "CC(C)N1C(=O)C2C(C(=O)NC3CCCCC3)C3C=CC2(O3)C1C(=O)NC1CCCC1", "note": "(configuration not stated)", "inhibition": "3.15% (inactive)"}
{"smiles": "COc1cccc(NC(=O)C2C(c3ccccc3)C2(Cl)Cl)c1", "note": "(configuration not stated)", "inhibition": "0.37% (inactive)"}
{"smiles": "Cc1cc2nc3c(=O)[nH]c(=O)nc-3n(C[C@H](O)[C@H](O)[C@H](O)CO)c2cc1C", "inhibition": "3.4% (inactive)"}
{"smiles": "O=C(c1ccccc1)c1ccc(-c2ccccc2C(=O)NC2CCCCN(Cc3ccc(Cl)cc3)C2=O)cc1", "note": "(configuration not stated)", "inhibition": "15.2% (inactive)"}
{"smiles": "COc1ccccc1CN1CCN(Cc2cc(OC)c(OC)cc2OC)CC1", "inhibition": "19% (inactive)"}
{"smiles": "CCOC(=O)C1=C(C)c2ccccc2OC1C(=O)OCC", "note": "(configuration not stated)", "inhibition": "-3.4% (inactive)"}
{"smiles": "COc1ccc2c(c1)C(C)=CC(C)(C)N2C(=O)CNCc1ccc2c(c1)OCO2", "inhibition": "4.77% (inactive)"}
{"smiles": "COc1cc(/C=C/C(=O)n2cnc3ccccc32)cc(OC)c1OC", "inhibition": "-7.12% (inactive)"}
{"smiles": "COc1ccc(S[C@]2(C(=O)N(C)C)CC(=O)N(c3ccc(OC)cc3)[C@@H]2c2ccc(OC)cc2)cc1", "inhibition": "-13.2% (inactive)"}
{"smiles": "Cc1nn(-c2ccccc2)c2c1C(c1ccc(F)cc1)C(C#N)=C(N)O2", "note": "(configuration not stated)", "inhibition": "78.5% (active)"}
{"smiles": "COC(=O)[C@]12C[C@H](CC(=O)NCCCN3CCCC3=O)C(=O)N(CCc3ccc(OC)c(OC)c3)C1=C[C@H](COCc1ccccc1)O[C@@H]2C", "inhibition": "5.78% (inactive)"}
